Test results from ChEMBL document CHEMBL1125078, “Synthesis and evaluation of novel electrophilic nitrofuran carboxamides and carboxylates as radiosensitizers and bioreductively activated cytotoxins” (1990).

Tests used:
[1] = test system: V79-379A (Chinese hamster lung fibroblasts); experiment: Cytotoxicity in air (MMT assay).
[2] = Differential toxicity expressed as the ratio of C50 (air) to C50 (nitrogen); format: functional
Summary of the method: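 Differential toxicity = C50(air)/C50(N2), with each C50 from the MTT assay on V79-379A cells under air or nitrogen; mean of at least three experiments.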

[3] = test system: V79-379A (Chinese hamster lung fibroblasts); experiment: Cytotoxicity in nitrogen (MMT assay).
[4] = Molar concentration required to give a sensitizer enhancement ratio of 1.6 in hypoxic […] (V79) cells.; format: functional, Cricetulus griseus
Summary of the method: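 Hypoxic Chinese hamster V79-379A cells irradiated in vitro with compound present; C1.6 = molar concentration of compound giving a sensitizer enhancement ratio of 1.6.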

[5] = Compound was tested for persistent physical or behavioral effects in C3H/He mice; format: functional, Mus musculus
Summary of the method: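 Toxicity screen in C3H/He mice: single injection as PBS (pH 7.3) solution or suspension, 0.5 or 1.0 mL per 25 g body weight, doses raised until solubility or toxicity limited; animals watched for acute, severe or persistent physical or behavioural changes (e.g. piloerection, respiration rate, locomotor activity for about 1 h).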

Row | SMILES | C50 [1] [mM] | d tox [2] | C50 [3] [mM] | C1.6 [4] [mM] | Max dose [5] [mM/kg]
1 | Cc1oc([N+](=O)[O-])cc1C(=O)NCC1CO1 (configuration not stated) | 0.1 | 1 | 0.1 | 0.04 | 
2 | O=[N+]([O-])c1nccn1CC(O)CN1CC1 (configuration not stated) | 0.3 | 66.6 | 0.0045 | 0.1 | 
3 | Br.C[C@H](Br)[C@H](C)NCC(O)CNC(=O)c1ccc([N+](=O)[O-])o1 (some centres not stated) | 0.14 | 5.6 | 0.025 | 0.03 | 
4 | C=CCNC(=O)c1cc([N+](=O)[O-])c(C)o1 | 0.015 | 0.5 | 0.03 |  | 
5 | COCC(O)Cn1ccnc1[N+](=O)[O-] (configuration not stated) [MISONIDAZOLE] | 45 | 11.3 | 4 | 0.3 | 
6 | CC1(C)CN1C(=O)c1ccc([N+](=O)[O-])o1 | 0.18 | 1 | 0.18 | 0.1 | 
7 | O=C(NCC1CO1)c1ccc([N+](=O)[O-])o1 (configuration not stated) | 0.05 | 1 | 0.05 | 0.02 | 50
8 | CC1(C)CN1CC(O)CNC(=O)/C=C/c1ccc([N+](=O)[O-])o1 (configuration not stated) | 0.045 | 4.5 | 0.01 | 0.008 | 
9 | CC(C)(CO)NC(=O)c1ccc([N+](=O)[O-])o1 | 0.25 | 2.1 | 0.12 | 0.05 | 100
10 | C[C@@H]1[C@H](C)N1CC(O)CNC(=O)c1ccc([N+](=O)[O-])o1 (some centres not stated) | 0.06 | 3 | 0.02 | 0.05 | 
11 | C[C@@H]1[C@H](C)N1CC(O)CNC(=O)/C=C/c1ccc([N+](=O)[O-])o1 (some centres not stated) | 0.07 | 1.8 | 0.04 | 0.035 | 
12 | C=CCNC(=O)/C=C/c1ccc([N+](=O)[O-])o1 | 0.06 | 2.4 | 0.025 | 0.03 | 
13 | C=CCOC(=O)c1ccc([N+](=O)[O-])o1 | 0.1 | 4 | 0.025 | 0.05 | 
14 | C=CCNC(=O)c1cc([N+](=O)[O-])oc1C | 0.35 | 0.4 | 0.8 | 0.075 | 
15 | C[C@@H]1[C@H](C)N1CC(O)CNC(=O)C1OC1c1ccc([N+](=O)[O-])o1 (some centres not stated) | 0.012 | 1 | 0.012 | 0.025 | 
16 | CC1(C)CN1CC(O)CNC(=O)c1ccc([N+](=O)[O-])o1 (configuration not stated) | 0.15 | 2 | 0.075 | 0.04 | 
17 | O=C(/C=C/c1ccc([N+](=O)[O-])o1)NCC1CO1 (configuration not stated) | 0.03 | 3 | 0.01 | 0.008 | 25
18 | C=CCNC(=O)c1ccc([N+](=O)[O-])o1 | 0.08 | 1.8 | 0.045 | 0.05 | 
19 | Br.NC(=O)N/N=C/c1ccc([N+](=O)[O-])o1 | 1.7 | 8.5 | 0.2 | 0.05 | 
20 | Br.O=[N+]([O-])c1nccn1CC(O)CNCCBr (configuration not stated) | 2.3 | 25.6 | 0.09 | 0.1 | 
